Source: paper PMC3756490 (Journal of medicinal chemistry, 2012)

Assays:
[1] = tested on: LN229-Lux cells (constitutive luciferase reporter gene); assay: constitutive luciferase reporter control assay in LN229-Lux cells; assay type: cell-based, human; conditions: control for inhibition of luciferase per se
Procedure, shortened: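 LN229-Lux cells carry a constitutive luciferase reporter driven by a retroviral LTR promoter. They were grown in DMEM with 10% serum, seeded at 3 × 10⁴ per well and treated with test compound in 1% DMSO medium under normoxia. Lysates were read for luminescence with luciferase substrate. Values are % of untreated control extracts, in triplicates.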

[2] = tested on: HIF transcriptional activity; assay: HIF-dependent luciferase reporter assay in LN229-V6R cells under hypoxia; assay type: cell-based, human; conditions: for inhibition of HIF-1 transcriptional activity (HRE-mediated luciferase) at 10 μM: one day
Procedure, shortened: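 LN229-V6R cells carry a stably integrated hypoxia/HIF-inducible luciferase reporter and were grown in DMEM with 10% serum. Cells were seeded at 3 × 10⁴ per well, held in normoxia (21% O₂, 5% CO₂) for 24 h, then given DMEM with 1% DMSO with or without test compound (2.5, 5.0, 10.0 μM). After 1 h at 37 °C, cells went to hypoxia (1% O₂) for 24 h. Cells were washed and lysed, and extract luminescence was read with luciferase substrate. Triplicates, expressed as % of untreated control.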

LogP7.4 measurement = assay type: physicochemical; conditions: pH 7.4; shake flask method (6a, 6g) or HPLC method (1, 6b-6f, 6h-6l)
Procedure, shortened: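 Shake-flask method (OECD 107): 1-octanol and 0.2 M phosphate buffer pH 7.4 were mutually presaturated by stirring for 24 h at room temperature. 1–2 mg test compound was partitioned between 2 mL each phase, in duplicate. The aqueous phase was quantified by HPLC at 254 nm against standard curves. HPLC method (OECD 117): C₁₈ column with methanol:water:triethylamine 70:30:0.1 at 2 mL/min, calibrated with the shake-flask compounds, aniline, benzene, toluene and chlorobenzene.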

[3] = metabolic stability in mouse liver homogenate; assay type: in vitro ADME; conditions: mouse liver homogenate in PBS (1:2 w/v), pH 7.4
Procedure, shortened: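 Test compound (20 μM) was incubated at 37 °C with shaking in fresh mouse liver homogenate in PBS pH 7.4 (1/2 w/v). At set times, samples were extracted with acetonitrile, dried and reconstituted in mobile phase. They were quantified by reverse-phase C₈ HPLC with photodiode-array detection, using α-naphthoflavone (2 μM) as internal standard and standard curves linear over 1–50 μM. Run in triplicate.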

HIF-1α = HIF-1α protein levels in LN229-V6R cells under hypoxia by western blot; assay type: cell-based, human; conditions: 3-100 μM, hypoxia 24 hours
Procedure, shortened: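 LN229-V6R cells (2 × 10⁵) were seeded in 35 mm dishes and kept under normoxia for 24 h. Fresh DMEM with 1% DMSO and test compound (3, 6, 12, 25, 50 or 100 μM) was added, then 1 h at 37 °C in normoxia, then 24 h in hypoxia (1% O₂). Lysates in SDS loading buffer were run on a 4–12.5% gradient gel and blotted with anti-HIF-1α (1:500) and anti-β-actin (1:3,000), with HRP/ECL detection. Each blot was done at least twice.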

logP7.4 (LogP7.4 measurement) | SMILES | luciferase activity in LN229-Lux cells (constitutive reporter) [1] | inhibition of HIF-1 transcriptional activity (HRE-mediated luciferase) at 10 μM [2] | further results
– | COc1ccc(S(=O)(=O)N(Cc2ccc3c(c2)C=CC(C)(C)O3)c2ccccc2)cc1OC [Compound 1, 3,4-dimethoxy-N-[(2,2-dimethyl-2H-chromene-6-yl)methyl]-N-phenylbenzenesulfonamide] | reduced luciferase activity only in LN229-V6R cells under hypoxia | – | –
– | CC(C)N(Cc1ccc2c(c1)C=CC(C)(C)O2)S(=O)(=O)c1ccccn1 [Compound 6a, N-[(2,2-dimethyl-2H-chromen-6-yl)methyl]-N-(propan-2-yl)pyridine-2-sulfonamide] | – | completely | –
1.2 ∼ 1.3 | COc1cc(CN(C(C)C)S(=O)(=O)c2ccccn2)cc2c1OC(C)(C)C=C2 [Compound 6g, N-[(8-methoxy-2,2-dimethyl-2H-chromen-6-yl)methyl]-N-(propan-2-yl)pyridine-2-sulfonamide] | – | 60 ∼ 80% | –
1.2 ∼ 1.3 | CC(C)CN(Cc1cc(O)c2c(c1)C=CC(C)(C)O2)S(=O)(=O)c1ccccn1 [Compound 6h, N-[(8-hydroxy-2,2-dimethyl-2H-chromen-6-yl)methyl]-N-(2-methylpropan-1-yl)pyridine-2-sulfonamide] | – | – | –
1.2 ∼ 1.3 | CC(C)CN(Cc1cc(O)c2c(c1)C=CC(C)(C)O2)S(=O)(=O)c1ccncc1 [Compound 6l, N-[(8-hydroxy-2,2-dimethyl-2H-chromen-6-yl)methyl]-N-(2-methylpropan-1-yl)pyridine-4-sulfonamide] | – | 60 ∼ 80% | half-life at 20 μM [3]: 13 to 20 h; concentration from which HIF-1α levels decreased dose-dependently (HIF-1α): 25 µM
– | CO[C@H]1/C=C\C=C(/C)C(=O)NC2=CC(=O)C(NCCN(C)C)=C(C[C@@H](C)C[C@H](OC)[C@H](O)[C@@H](C)/C=C(\C)[C@@H]1OC(N)=O)C2=O [Compound 17-DMAG, reference compound] | inhibited both reporter cell lines | – | luciferase activity in LN229-V6R cells (qualitative) [2]: inhibited both reporter cell lines
